From article PMC6759879 (Journal of the American Heart Association: Cardiovascular …, 2019) come the findings set out here.

One experiment has as its system ZO‐1 PDZ2 domain. As to the kind of experiment: EDC zero-length cross‐linking to GST ZO‐1 PDZ domains. In kind it is binding. The following applies: biotin‐tagged peptide at 5, 25 and 50 μmol/L, NeutrAvidin labeling. In a few lines:
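Direct coupling uses purified GST–ZO‑1 PDZ fusion protein from IPTG-induced BL21 at 50 μg/mL with biotinylated peptide in PBS pH 7.5. They react 1 h at room temperature before EDC is added. The mixture is boiled in LDS buffer, run on 18% SDS‑PAGE and blotted for GST or with NeutrAvidin‑HRP by chemiluminescence.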

The test system of experiment [1] is PKCε phosphorylation of Cx43‐CT substrate at Ser368. The experiment is described as follows: PKCε Cx43 CT S368 phosphorylation assay. The following applies: Western blot pS368/total Cx43; biotin-tagged peptides. The format is biochemical. In short, it runs like this:
(§1)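 PKCε (400 ng/mL, prediluted in HEPES/CHAPS/DTT buffer) is used with wild-type or KK/QQ Cx43‑CT (aa 255–382) substrate at 14 μg/mL, plus peptide. Incubated 12 min at 37°C, quenched in LDS, blotted for pS368, stripped, reprobed for total Cx43. % phosphorylation normalized to PKC+ no-peptide control.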
Background: A western blot detects proteins with antibodies after separation by electrophoresis.

A further experiment concerns Cx43 CT‐KK/QQ. The experiment is described as follows: Surface plasmon resonance, immobilized biotin-peptides, Cx43 CT‐KK/QQ analyte. Particulars: analyte 0.5 to 15 μmol/L, reverse control peptide subtracted, mean of 3 runs. The format is binding. In short, it runs like this: (§2)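 Biotin-peptides are immobilized at equal RU on a streptavidin chip in HEPES/EDTA/NaCl/Tween‑20, pH 7.4. Analyte is Cx43 CT (wild type or KK/QQ) with GST removed by PreScission protease, injected at several concentrations in random order in 10 mmol/L HEPES, 100 mmol/L NaCl pH 7.4 at 30 μL/min. Regeneration: 50 mmol/L NaOH/1 mol/L NaCl. Biotin-reversed-sequence reference subtracted; mean of 3 runs.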
(In general: SPR reads the build-up and loss of mass on a sensor chip optically.)

In the next experiment the test system is ZO‐1 PDZ2. The experiment is described as follows: Protein thermal shift assay, ZO‐1 PDZ2. In kind it is binding. The following applies: 500 μg/mL GST‐PDZ2, 25 to 100 μmol/L peptide, PBS pH 7.4, SYPRO Orange, N=6. In a few lines: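 Recombinant GST–PDZ2 (500 μg/mL) is mixed with 25–100 μmol/L peptide in PBS pH 7.4 with SYPRO Orange at 8× final. Melt runs from 25°C to 95°C in 0.05 °C/s steps on a real-time PCR instrument, ROX channel, no quencher. Tm is compared against unliganded protein. Six independent runs.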

In experiment [2] the target is Cx43 CT (amino acids 255–382) (Rattus norvegicus, UniProt P08050). The experiment is described as follows: Surface plasmon resonance, immobilized biotin-peptides, Cx43 CT analyte. The format is binding. In short, it runs like this:
as §2

The subject of the next experiment is Cx43 CT. As to the kind of experiment: EDC cross‐linking of kinase reaction mixtures, Cx43 CT. In kind it is binding. The following applies: peptide at 5, 10 and 25 μmol/L, streptavidin labeling. In short, it runs like this:
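Kinase mixture as in the PKCε assay, but in 20 mmol/L MOPS pH 7.2 with 30 μg/mL Cx43 CT substrate and varied peptide, 15 min at 37°C. EDC added to 20 mmol/L final and left 1 h at room temperature. Stopped with LDS buffer and boiled 5 min. Run on 18% gels, then Coomassie-stained (bands excised for MS/MS) or blotted for biotin with HRP‑NeutrAvidin.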

For experiment [3], the system named is Cx43 CT KK/QQ mutant substrate. As to the kind of experiment: PKCε phosphorylation assay with Cx43 CT KK/QQ mutant substrate. Particulars: biotin‐αCT1 20 μmol/L. In kind it is biochemical. In a few lines: as §1

Chain of Cx43 CT (amino acids 255–382) (P08050 255-382): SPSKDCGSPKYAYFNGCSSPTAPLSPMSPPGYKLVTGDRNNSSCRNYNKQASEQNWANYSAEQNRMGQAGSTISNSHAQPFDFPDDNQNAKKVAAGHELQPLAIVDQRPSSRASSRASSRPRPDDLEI

For RQPKIWFPNRRKPWKK RPRPDDLE [αCT1‐I], the “Interaction with ZO‐1 PDZ2 by EDC cross‐linking” value in the experiment on ZO‐1 PDZ2 domain is “incompetent to interact with the ZO‐1 PDZ2 domain”. In addition, the “Cx43 S368 phosphorylation versus PKCε+plus control (in words)” value in experiment [1] is reported as “significant increase in PKCε‐mediated phosphorylation of Cx43 CT”.

For RQPKIWFPNRRKPWKK RPRPDDLBI [Peptide M3], the “Cx43 CT KK/QQ mutant binding to immobilized biotin-peptide (SPR response)” value (“Cx43 CT KK/QQ mutant binding” for short) in the experiment with Cx43 CT‐KK/QQ is reported as “minimal interaction”. In the experiment on ZO‐1 PDZ2, the “Change of ZO‐1 PDZ2 melt temperature (Tm)” value is recorded as “evidence of significant interaction”. Moreover, the “Cx43 S368 phosphorylation versus PKCε+plus control (in words)” value in experiment [1] is on record as “did not increase Cx43 S368 phosphorylation”. For the same sequence, the “SPR binding kinetics with Cx43 CT (in words)” value in experiment [2] (inspection of SPR curves) was “higher initial on rate”.

In the case of RQPKIWFPNRRKPWKK RPRPAALEI [Peptide M2], in the experiment with Cx43 CT‐KK/QQ, the “Cx43 CT KK/QQ mutant binding” value is on record as “minimal interaction”. Further, the “Cx43 S368 phosphorylation versus PKCε+plus control (in words)” value in experiment [1] is on record as “did not increase Cx43 S368 phosphorylation”.

As for RQPKIWFPNRRKPWKK LPAARIAPR [Peptide M4], the “Cross‐linking to Cx43 CT by EDC” value with Cx43 CT is on record as “no evidence of cross‐linking”.

In the case of RQPKIWFPNRRKPWKK RPRPAALAI [Peptide M1], the “Cx43 CT KK/QQ mutant binding” value with Cx43 CT‐KK/QQ was “minimal interaction”. For the same sequence, the “Phosphorylation of Cx43 CT KK/QQ mutant substrate” value in experiment [3] is reported as “Neither αCT1 nor M1 prompted an increase in phosphorylation”. Besides, the “Cx43 S368 phosphorylation versus PKCε+plus control (in words)” value in experiment [1] is “did not increase Cx43 S368 phosphorylation”. In addition, the “Cx43 CT binding to immobilized biotin-peptide (SPR response)” value in experiment [2] (analyte 0.5 to 15 μmol/L, reverse control peptide subtracted, mean of 3 runs) is recorded as “loss of Cx43 CT binding competence”.
